Experiments:
Format in all cases: toxicity, cell-based
HEK-293T = experiment: Incucyte cell viability with HEK293T; conditions: human, 10 µM, compound concentration 10 uM; note: filed as whole numbers so only -1 and 0 and 1 occur
Fibroblast = experiment: Incucyte cell viability with human fibroblast; conditions: 10 µM, compound concentration 10 uM; note: filed as whole numbers so only -1 and 0 and 1 occur
U2OS = experiment: Multiplex assay against U2OS; conditions: human
Outline: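 Hoechst33342, BioTracker Green Microtubule Cytoskeleton Dye, MitoTracker Red and Annexin V Alexa Fluor 680 were added to live cells at seeding, and imaging on a CQ1 microscope at 37°C and 5% CO2 followed compound addition. Gating by CellPathfinder machine learning separated cells into Hoechst high-intensity objects or normal cells, then normal cells into healthy, pyknosed or fragmented nuclei, then pyknosed cells into mitotic or apoptotic. Per cents of healthy-nucleus cells are reported for the tubulin, mitochondrial-mass and membrane-permeability phenotypes.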

[1] = 0 h, replicate number 1, timepoint 0 hours
[2] = 6 h, replicate number 1, timepoint 6 hours
[3] = 12 h, replicate number 1, timepoint 12 hours
[4] = 18 h, replicate number 1, timepoint 18 hours
[5] = 24 h, replicate number 1, timepoint 24 hours
[6] = 12 h, 1 µM, compound concentration 1 uM, replicate 1
[7] = 12 h, 1 µM, compound concentration 1 uM, replicate 2
[8] = 12 h, 10 µM, compound concentration 10 uM, replicate 1
[9] = 12 h, 10 µM, compound concentration 10 uM, replicate 2
[10] = 24 h, 1 µM, compound concentration 1 uM, replicate 1
[11] = 24 h, 1 µM, compound concentration 1 uM, replicate 2

## CCCCN(CC)c1nc(C)nc2c1c(C)cn2-c1c(C)cc(C)cc1C.Cl
HEK-293T; [1]
  Growth Rate: 0
HEK-293T; [2]
  Growth Rate: 0
HEK-293T; [3]
  Growth Rate: 0
HEK-293T; [4]
  Growth Rate: 0
HEK-293T; [5]
  Growth Rate: 0
Fibroblast; [1]
  Growth Rate: 1
Fibroblast; [2]
  Growth Rate: 0
Fibroblast; [3]
  Growth Rate: 0
Fibroblast; [4]
  Growth Rate: 0
Fibroblast; [5]
  Growth Rate: 0
U2OS; [6]
  Population Apoptotic (%): 33%
  Population Healthy Nuclei (%): 76%
  Population Hoechst High Intensity Objects (%): 8%
  Population Membrane Permeable-Phenotype (%): 3%
  Population Mitochondria Different-Phenotype (%): 7%
  Population Mitotic Cells (%): 66%
  Population Normal (%): 91%
  Population Tubulin-Different-Phenotype (%): 6%
  Total Cell Count: 135
U2OS; [7]
  Population Apoptotic (%): 55%
  Population Fragmented Nuclei (%): 13%
  Population Healthy Nuclei (%): 77%
  Population Hoechst High Intensity Objects (%): 3%
  Population Membrane Permeable-Phenotype (%): 5%
  Population Mitochondria Different-Phenotype (%): 8%
  Population Mitotic Cells (%): 44%
  Population Normal (%): 96%
  Population Pyknosed Nuclei (%): 9%
  Population Tubulin-Different-Phenotype (%): 14%
  Total Cell Count: 95
U2OS; [8]
  Population Apoptotic (%): 65%
  Population Fragmented Nuclei (%): 17%
  Population Healthy Nuclei (%): 67%
  Population Hoechst High Intensity Objects (%): 7%
  Population Membrane Permeable-Phenotype (%): 2%
  Population Mitochondria Different-Phenotype (%): 51%
  Population Mitotic Cells (%): 35%
  Population Normal (%): 92%
  Population Pyknosed Nuclei (%): 14%
  Population Tubulin-Different-Phenotype (%): 37%
  Total Cell Count: 145
U2OS; [9]
  Population Apoptotic (%): 20%
  Population Fragmented Nuclei (%): 9%
  Population Healthy Nuclei (%): 83%
  Population Hoechst High Intensity Objects (%): 6%
  Population Membrane Permeable-Phenotype (%): 4%
  Population Mitochondria Different-Phenotype (%): 55%
  Population Mitotic Cells (%): 80%
  Population Normal (%): 93%
  Population Pyknosed Nuclei (%): 6%
  Population Tubulin-Different-Phenotype (%): 19%
  Total Cell Count: 78
U2OS; [10]
  Population Apoptotic (%): 27%
  Population Fragmented Nuclei (%): 7%
  Population Healthy Nuclei (%): 85%
  Population Mitochondria Different-Phenotype (%): 8%
  Population Mitotic Cells (%): 72%
  Population Pyknosed Nuclei (%): 7%
  Population Tubulin-Different-Phenotype (%): 9%
  Total Cell Count: 162
U2OS; [11]
  Population Apoptotic (%): 29%
  Population Fragmented Nuclei (%): 13%
  Population Healthy Nuclei (%): 70%
  Population Hoechst High Intensity Objects (%): 5%
  Population Membrane Permeable-Phenotype (%): 3%
  Population Mitochondria Different-Phenotype (%): 6%
  Population Mitotic Cells (%): 70%
  Population Normal (%): 94%
  Population Pyknosed Nuclei (%): 15%
  Population Tubulin-Different-Phenotype (%): 7%
  Total Cell Count: 116
U2OS; 24 h, 10 µM, compound concentration 10 uM, replicate 1
  Population Apoptotic (%): 68%
